Reference: ChEMBL document CHEMBL1126605, “Antitumor agents. 139. Synthesis and biological evaluation of thiocolchicine analogs 5,6-dihydro-6(S)-(acyloxy)- and 5,6-dihydro-6(S)-[(aroyloxy)methyl]-1,2,3-trimethoxy-9-(methylthio)-8H- cyclohepta[a]naphthalen-8-ones as novel cytotoxic and antimitotic agents” (J Med Chem, 1993)

Experiments:
A549 = assay: Cytotoxicity against human solid tumor lung carcinoma A549 cell line; assay type: functional; conditions: read-out: ED50 (the source's name)
Tubulin [1] = target: T1, Tubulin (Bos taurus, UniProt Q6B856+Q862L2+Q862F3); assay: Inhibition of tubulin polymerization with preincubation for 15 minutes at 37 degree Centigrade prior to addition of the GTP required for polymerization; assay type: functional
KB = assay: Cytotoxicity against human solid tumor nasopharyngeal carcinoma KB cell line; assay type: functional; conditions: read-out: ED50 (the source's name)
HCT-8 = assay: Cytotoxicity against human solid tumor Colon carcinoma HCT-8 cell line; assay type: functional; conditions: read-out: ED50 (the source's name)
Tubulin (Bos taurus) = Tubulin (Bos taurus) (UniProt Q6B856+Q862L2+Q862F3); conditions: at 5 µM
TE-671 = assay: Cytotoxicity against human central nervous system carcinoma TE671 cell line; assay type: functional; conditions: read-out: ED50 (the source's name)
RPMI-7951 = assay: cells; assay type: functional; conditions: Homo sapiens, read-out: ED50 (the source's name)
P388 [2] = assay: (§1) Cytotoxicity against murine P388 leukemia cell line; assay type: functional; conditions: Mus musculus, read-out: ED50 (the source's name)
Tubulin [3] = target: T1, Tubulin; assay: Evaluated for the inhibition of tubulin polymerization without pre-incubation; assay type: functional
Burkitts lymphoma cell = assay: Growth inhibition on human burkitt lymphoma cells after 36 h; assay type: functional, cell-based
Tubulin [4] = target: T1, Tubulin; assay: Compound was evaluated for the inhibition of tubulin polymerization without pre-incubation; assay type: functional
Outline: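 Drug, tubulin and the GTP needed for polymerization were all mixed before the reaction mixtures were incubated at 37 °C, with no drug–tubulin preincubation. IC50 is the drug concentration inhibiting polymerization, given ± SD from at least three experiments per compound.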

P388 [5] = assay: as §1; assay type: functional, Homo sapiens; conditions: Mus musculus, read-out: ED50 (the source's name)

IC50 (Tubulin [1]) | inhibition (Tubulin (Bos taurus)) | EC50 (RPMI-7951) | IC50 (Tubulin [3]) | IC50 (Burkitts lymphoma cell) | IC50 (Tubulin [4]) | SMILES | EC50 (A549) | EC50 (KB) | EC50 (HCT-8) | EC50 (TE-671) | EC50 (P388 [2]) | EC50 (P388 [5])
> 40000 nM | 0% | 100 nM |  |  |  | COc1cc2c(c(OC)c1OC)-c1ccc(SC)c(=O)cc1[C@@H](COC(=O)c1cccc(F)c1)C2 | 80 nM | 110 nM | 161 nM | 0.02 nM | 141 nM | 
3700 nM | 60% | 0.001 nM | 4300 nM |  |  | CCOC(=O)OC[C@H]1Cc2cc(OC)c(OC)c(OC)c2-c2ccc(SC)c(=O)cc21 | 0.001 nM | 11 nM | 179 nM | 0.001 nM | 16 nM | 
2400 nM | 91% | 0.084 nM | 2800 nM |  |  | C=C1Cc2cc(OC)c(OC)c(OC)c2-c2ccc(SC)c(=O)cc21 | 252 nM | 140 nM | 196 nM | 0.084 nM | 22 nM | 
3400 nM | 83% | 0.093 nM |  |  |  | CCC(=O)OC[C@H]1Cc2cc(OC)c(OC)c(OC)c2-c2ccc(SC)c(=O)cc21 | 220 nM | 93 nM | 162 nM | 0.12 nM | 8 nM | 
6600 nM | 78% | 114 nM |  | 20 nM |  | COc1cc2c(c(OC)c1OC)-c1ccc(SC)c(=O)cc1[C@@H](COC(=O)c1ccc([N+](=O)[O-])cc1)C2 | 4280 nM | 13 nM | 5670 nM | 10 nM | 10 nM | 
> 40000 nM | 0% | 806 nM |  |  |  | COc1ccc(C(=O)OC[C@H]2Cc3cc(OC)c(OC)c(OC)c3-c3ccc(SC)c(=O)cc32)cc1 | > 10 µg/mL | 806 nM | 3280 nM | 2 nM | 138 nM | 
> 40000 nM | 0% | 629 nM |  |  |  | COc1cc2c(c(OC)c1OC)-c1ccc(SC)c(=O)cc1[C@@H](COC(=O)c1cccc(C#N)c1)C2 | 8220 nM | 139 nM | 5780 nM | 1530 nM | 99 nM | 
 |  |  |  |  | 100000 nM | COc1cc2c(ccc3cc(OC)c(OC)c(OC)c32)cc1O |  |  |  |  |  | 
3400 nM | 56% | 144 nM |  |  |  | COc1cc2c(c(OC)c1OC)-c1ccc(SC)c(=O)cc1[C@@H](COC(C)=O)C2 | 1940 nM | 132 nM | 5710 nM | 1320 nM | 96 nM | 
> 40000 nM | 0% | 926 nM |  |  |  | COc1cc2c(c(OC)c1OC)-c1ccc(SC)c(=O)cc1[C@@H](COC(=O)c1ccc(F)cc1)C2 | 1570 nM | 1070 nM | 1970 nM | 1250 nM | 81 nM | 
 |  |  |  |  | > 100000 nM | COc1cc2c(cc1O)CCc1cc(OC)c(OC)c(OC)c1-2 |  |  |  |  |  | 
> 40000 nM | 2% | 110 nM |  |  |  | COc1cc2c(c(OC)c1OC)-c1ccc(SC)c(=O)cc1[C@@H](COC(=O)c1ccc(Br)cc1)C2 | 17000 nM | 92 nM | 9200 nM | 129 nM | 110 nM | 
4500 nM | 46% | 0.022 nM |  |  |  | CCCC(=O)OC[C@H]1Cc2cc(OC)c(OC)c(OC)c2-c2ccc(SC)c(=O)cc21 | 1370 nM | 0.13 nM | 3040 nM | 23 nM | 0.09 nM | 
3000 nM | 91% | 40 nM | 3800 nM |  |  | COc1cc2c(c(OC)c1OC)-c1ccc(SC)c(=O)cc1[C@@H](COC(=O)c1ccccc1F)C2 | 140 nM | 110 nM | 6400 nM | 129 nM | 12 nM | 
> 40000 nM | 0% | 1090 nM |  | 600 nM |  | COc1cc2c(c(OC)c1OC)-c1ccc(SC)c(=O)cc1[C@@H](COC(=O)c1cccc([N+](=O)[O-])c1)C2 | 1470 nM | 1050 nM | 19 nM | 936 nM | 1050 nM | 
3600 nM | 53% | 134 nM | 3700 nM | 60 nM |  | CC(C)n1cnc2c(Nc3ccc(Br)cc3)nc(N3CCC[C@@H]3CO)nc21 | 240 nM | 144 nM | 160 nM | 26 nM | 144 nM | 

SMILES | IC50 (Tubulin [1]) | inhibition (Tubulin (Bos taurus)) | EC50 (RPMI-7951) | IC50 (Tubulin [3]) | IC50 (Burkitts lymphoma cell) | IC50 (Tubulin [4]) | EC50 (A549) | EC50 (KB) | EC50 (HCT-8) | EC50 (TE-671) | EC50 (P388 [2]) | EC50 (P388 [5])
COc1cc2c(c(OC)c1OC)-c1ccc(OC)c(=O)cc1[C@@H](NC(C)=O)CC2 [COLCHICINE] |  |  | 1 nM |  | 50 nM |  | 18 nM | 2 nM | 175 nM | 1 nM |  | 100 nM
